ChEMBL document CHEMBL4270642, “Boronic ester-linked macrocyclic lipopeptides as serine protease inhibitors targeting Escherichia coli type I signal peptidase” (Eur J Med Chem, 2018)
Converted amounts (≈) assume the structure as drawn. Square brackets hold non-standard residues; d marks the D form. Peptide text beside a SMILES is read from it. * marks the point of attachment. Benzoyl(4-(4-hexylphenyl)) = CCCCCCc1ccc(-c2ccc(C(=O)*)cc2)cc1; X1 = C[C@H](N*)B1OC2C[C@@H]3C[C@@H](C3(C)C)[C@]2(C)O1; boroAla = C[C@H](N*)B(O)O; Orn = NCCC[C@H](N)C(=O)O

What was measured:
[1] = molecular target: Signal peptidase I (Escherichia coli K-12) (UniProt P00803); assay: Inhibition of Escherichia coli type 1 signal peptidase lepB assessed as residual activity at 0.1563 uM preincubated for 10 mins followed by Dabcyl-VGGTATAYGAFSRPGLE-(EDANS)-OH substrate addition measured after 2 hrs by FRET based assay (reference value: 100%)
Sequence of Signal peptidase I (Escherichia coli K-12) (P00803 whole entry): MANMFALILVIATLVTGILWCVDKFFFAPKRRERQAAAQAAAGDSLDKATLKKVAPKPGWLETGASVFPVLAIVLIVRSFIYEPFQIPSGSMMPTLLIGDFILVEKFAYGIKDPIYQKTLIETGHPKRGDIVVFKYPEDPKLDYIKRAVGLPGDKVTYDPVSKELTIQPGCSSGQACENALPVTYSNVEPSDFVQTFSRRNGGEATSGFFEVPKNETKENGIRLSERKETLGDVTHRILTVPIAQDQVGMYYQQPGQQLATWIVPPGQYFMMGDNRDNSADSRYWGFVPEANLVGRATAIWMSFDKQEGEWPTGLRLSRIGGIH
How it was run: (§1)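 EcLepB (about 50 nM estimated) preincubated 10 min with compound. Reaction started with Dabcyl/EDANS FRET peptide at 8 µM final (Km 20 µM). Fluorescence followed continuously at 535 nm, 22 °C, for 2 h. Cleavage rates plotted against inhibitor concentration; IC50 from non-linear regression of sigmoidal dose-response curves.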

Escherichia coli [2] = assay: Antibacterial activity against Escherichia coli D22 CGSG 5163 harboring Ips mutant after 16 to 20 hrs by broth microdilution method; type: functional
How it was run: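 Broth microdilution in cation-adjusted Mueller-Hinton II broth, following EUCAST and CLSI guidelines. Two-fold series at final concentrations 64 down to 0.25 µg/mL, with medium-only and growth controls. Inoculum from fresh colonies (18-24 h, 35 °C ± 2 °C) adjusted to 0.5 McFarland, final ≈5 × 10^5 CFU/mL. Plates incubated unshaken 16-20 h at 35 °C ± 2 °C. MIC read visually as complete inhibition of growth.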

[3] = molecular target: Signal peptidase I (Escherichia coli K-12) (UniProt P00803); assay: Inhibition of Escherichia coli type 1 signal peptidase lepB assessed as residual activity at 0.3125 uM preincubated for 10 mins followed by Dabcyl-VGGTATAYGAFSRPGLE-(EDANS)-OH substrate addition measured after 2 hrs by FRET based assay (reference value: 100%); how it was run: as §1
Pseudomonas aeruginosa [4] = assay: Antibacterial activity against efflux defective Pseudomonas aeruginosa PAO750 after 16 to 20 hrs by broth microdilution method; type: functional
How it was run: (§2)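 Broth microdilution in cation-adjusted Mueller-Hinton II per EUCAST/CLSI; two-fold compound series 64 down to 0.25 µg/mL final. Inoculum from fresh colonies (non-selective agar, 18-24 h, 35 ± 2 °C), adjusted to 0.5 McFarland, diluted to about 5 × 10^5 CFU/mL final. Static incubation 16-20 h at 35 ± 2 °C; MIC read visually as complete growth inhibition against medium-only wells.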

[5] = molecular target: Signal peptidase I (Escherichia coli K-12) (UniProt P00803); assay: Inhibition of Escherichia coli type 1 signal peptidase lepB assessed as residual activity at 0.0391 uM preincubated for 10 mins followed by Dabcyl-VGGTATAYGAFSRPGLE-(EDANS)-OH substrate addition measured after 2 hrs by FRET based assay (reference value: 100%); how it was run: as §1
Acinetobacter baumannii = assay: Antibacterial activity against Acinetobacter baumannii ATCC 19606 after 16 to 20 hrs by broth microdilution method; type: functional; conditions: ATCC 19606 = CIP 70.34 = JCM 6841; how it was run: as §2
[6] = molecular target: Signal peptidase I (Escherichia coli K-12) (UniProt P00803); assay: Inhibition of Escherichia coli type 1 signal peptidase lepB assessed as residual activity at 0.0195 uM preincubated for 10 mins followed by Dabcyl-VGGTATAYGAFSRPGLE-(EDANS)-OH substrate addition measured after 2 hrs by FRET based assay (reference value: 100%); how it was run: as §1
[7] = molecular target: Signal peptidase I (Escherichia coli K-12) (UniProt P00803); assay: Inhibition of Escherichia coli type 1 signal peptidase lepB assessed as residual activity at 0.0024 uM preincubated for 10 mins followed by Dabcyl-VGGTATAYGAFSRPGLE-(EDANS)-OH substrate addition measured after 2 hrs by FRET based assay (reference value: 100%); how it was run: as §1
Pseudomonas aeruginosa [8] = assay: Antibacterial activity against Pseudomonas aeruginosa PAO1 after 16 to 20 hrs by broth microdilution method; type: functional; how it was run: as §2
[9] = molecular target: Signal peptidase I (Escherichia coli K-12) (UniProt P00803); assay: Inhibition of Escherichia coli type 1 signal peptidase lepB assessed as residual activity at 0.0012 uM preincubated for 10 mins followed by Dabcyl-VGGTATAYGAFSRPGLE-(EDANS)-OH substrate addition measured after 2 hrs by FRET based assay (reference value: 100%); how it was run: as §1
[10] = molecular target: Signal peptidase I (Escherichia coli K-12) (UniProt P00803); assay: Inhibition of Escherichia coli type 1 signal peptidase lepB assessed as residual activity at 2.5 uM preincubated for 10 mins followed by Dabcyl-VGGTATAYGAFSRPGLE-(EDANS)-OH substrate addition measured after 2 hrs by FRET based assay (reference value: 100%); how it was run: as §1
[11] = molecular target: Signal peptidase I (Escherichia coli K-12) (UniProt P00803); assay: Inhibition of Escherichia coli type 1 signal peptidase lepB assessed as residual activity at 5 uM preincubated for 10 mins followed by Dabcyl-VGGTATAYGAFSRPGLE-(EDANS)-OH substrate addition measured after 2 hrs by FRET based assay (reference value: 100%); how it was run: as §1
[12] = molecular target: Signal peptidase I (Escherichia coli K-12) (UniProt P00803); assay: Inhibition of Escherichia coli type 1 signal peptidase lepB assessed as residual activity at 0.0781 uM preincubated for 10 mins followed by Dabcyl-VGGTATAYGAFSRPGLE-(EDANS)-OH substrate addition measured after 2 hrs by FRET based assay (reference value: 100%); how it was run: as §1
[13] = molecular target: Signal peptidase I (Escherichia coli K-12) (UniProt P00803); assay: Inhibition of Escherichia coli type 1 signal peptidase lepB assessed as residual activity at 0.0006 uM preincubated for 10 mins followed by Dabcyl-VGGTATAYGAFSRPGLE-(EDANS)-OH substrate addition measured after 2 hrs by FRET based assay (reference value: 100%); how it was run: as §1
[14] = molecular target: Signal peptidase I (Escherichia coli K-12) (UniProt P00803); assay: Inhibition of Escherichia coli type 1 signal peptidase lepB assessed as residual activity at 0.0098 uM preincubated for 10 mins followed by Dabcyl-VGGTATAYGAFSRPGLE-(EDANS)-OH substrate addition measured after 2 hrs by FRET based assay (reference value: 100%); how it was run: as §1
[15] = molecular target: Signal peptidase I (Escherichia coli K-12) (UniProt P00803); assay: Inhibition of Escherichia coli type 1 signal peptidase lepB assessed as residual activity at 0.0049 uM preincubated for 10 mins followed by Dabcyl-VGGTATAYGAFSRPGLE-(EDANS)-OH substrate addition measured after 2 hrs by FRET based assay (reference value: 100%); how it was run: as §1
Signal peptidase I = Signal peptidase I (Escherichia coli K-12, UniProt P00803); assay: Inhibition of Escherichia coli type 1 signal peptidase lepB preincubated for 10 mins followed by Dabcyl-VGGTATAYGAFSRPGLE-(EDANS)-OH substrate addition measured after 2 hrs by FRET based assay; how it was run: as §1
Sequence of Signal peptidase I (P00803 whole entry): as above

Klebsiella pneumoniae = assay: Antibacterial activity against Klebsiella pneumoniae ATCC 13883 after 16 to 20 hrs by broth microdilution method; type: functional; how it was run: as §2
[16] = Hemolytic activity in human RBC at 100 uM after 45 mins by spectrophotometric method relative to control; type: ADME, cell-based, Erythrocyte; conditions: red blood cells (erythrocytes), read-out: Activity
How it was run: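 Heparinized human blood; red cells washed three times in Tyrode buffer pH 7.4. Compound at 100 µM final with 1% DMSO and 50% RBC, shaken (250 rpm) 45 min at 37 °C. Cells pelleted (1000 × g, 10 min); supernatant haemoglobin at 540 nm. Percent lysis relative to buffer-only and 2% Triton X-100 controls.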

Staphylococcus aureus = assay: Antibacterial activity against Staphylococcus aureus ATCC 29213 after 16 to 20 hrs by broth microdilution method; type: functional; how it was run: as §2
HepG2 = assay: Cytotoxicity against human HepG2 cells after 72 hrs by FMSA; type: cell-based; conditions: HepG2, 72 h
How it was run: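 HepG2 (ATCC) grown in EMEM with 10% FBS, pen/strep, 2 mM L-glutamine, used up to 20 passages. Seeded at 1000 cells/well, cultured overnight, then dosed acoustically from DMSO stocks. Eight two-fold dilutions in duplicate from top 64 or 32 µM; 72 h at 37 °C, 5% CO2. Fluorescein diacetate hydrolysis read at ex 485/em 530 nm; IC50 by non-linear regression.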

Escherichia coli [17] = assay: Antibacterial activity against Escherichia coli ATCC 25922 after 16 to 20 hrs by broth microdilution method; type: functional; how it was run: as §2
[18] = molecular target: Signal peptidase I (Escherichia coli K-12) (UniProt P00803); assay: Inhibition of Escherichia coli type 1 signal peptidase lepB assessed as residual activity at 1.25 uM preincubated for 10 mins followed by Dabcyl-VGGTATAYGAFSRPGLE-(EDANS)-OH substrate addition measured after 2 hrs by FRET based assay (reference value: 100%); how it was run: as §1
Escherichia coli [19] = assay: Antibacterial activity against tolC deficient Escherichia coli CH3130 after 16 to 20 hrs by broth microdilution method; type: functional; how it was run: as §2
[20] = molecular target: Signal peptidase I (Escherichia coli K-12) (UniProt P00803); assay: Inhibition of Escherichia coli type 1 signal peptidase lepB assessed as residual activity at 10 uM preincubated for 10 mins followed by Dabcyl-VGGTATAYGAFSRPGLE-(EDANS)-OH substrate addition measured after 2 hrs by FRET based assay (reference value: 100%); how it was run: as §1
[21] = molecular target: Signal peptidase I (Escherichia coli K-12) (UniProt P00803); assay: Inhibition of Escherichia coli type 1 signal peptidase lepB assessed as residual activity at 0.625 uM preincubated for 10 mins followed by Dabcyl-VGGTATAYGAFSRPGLE-(EDANS)-OH substrate addition measured after 2 hrs by FRET based assay (reference value: 100%); how it was run: as §1

Compound	Activity [1] [%]	MIC (Escherichia coli [2]) [µg/mL]	Activity [3] [%]	MIC (Pseudomonas aeruginosa [4]) [µg/mL]	Activity [5] [%]	MIC (Acinetobacter baumannii) [µg/mL]	Activity [6] [%]	Activity [7] [%]	MIC (Pseudomonas aeruginosa [8]) [µg/mL]	Activity [9] [%]	Activity [10] [%]	Activity [11] [%]	Activity [12] [%]	Activity [13] [%]	Activity [14] [%]	Activity [15] [%]	IC50 (Signal peptidase I) [nM]	MIC (Klebsiella pneumoniae) [µg/mL]	hemolysis at 0.75 h, 100 µM [16] [%]	MIC (Staphylococcus aureus) [µg/mL]	other results
CCCCCCc1ccc(-c2ccc(C(=O)N[C@@H](CCCN)C(=O)N[C@H](C(=O)N[C@@H](C)C(=O)N[C@@H](CC(N)=O)C(=O)N[C@@H](C)B(O)O)[C@@H](C)O)cc2)cc1 ({Benzoyl(4-(4-hexylphenyl))}-[Orn]TAN-boroAla)	19.2	0.5 (≈ 0.663 µM)	20.3	16 (≈ 21.2 µM)	57.5	4 (≈ 5.31 µM)	84.8	87	64 (≈ 84.9 µM)	97.7	8.8	6.7	25.7	95.9	89.3	93.9	52	2 (≈ 2.65 µM)	4.8	0.025 (≈ 0.0332 µM)	IC50 (HepG2): 10100 nM; MIC (Escherichia coli [17]): 8 µg/mL (≈ 10.6 µM); Activity [18]: 15.6%; MIC (Escherichia coli [19]): 1 µg/mL (≈ 1.33 µM); Activity [20]: 5.8%; Activity [21]: 20.6%
CCCCCCc1ccc(-c2ccc(C(=O)N[C@@H](CCCN)C(=O)N[C@H](C(=O)N[C@@H](C)C(=O)N[C@@H](CC(N)=O)C(=O)N[C@@H](C)B3OC4C[C@@H]5C[C@@H](C5(C)C)[C@]4(C)O3)[C@@H](C)O)cc2)cc1 (stereo partly drawn) ({Benzoyl(4-(4-hexylphenyl))}-[Orn]TAN-X1)	-1.3	0.5 (≈ 0.563 µM)	3.5	32 (≈ 36 µM)	24.9	4 (≈ 4.5 µM)	42.9	91.9	64 (≈ 72.1 µM)	98.6	-0.2	1.8	20.5	114	70.6	87.3	17	2 (≈ 2.25 µM)	11.7	0.025 (≈ 0.0282 µM)	IC50 (HepG2): 11700 nM; MIC (Escherichia coli [17]): 8 µg/mL (≈ 9.01 µM); Activity [18]: 8.5%; MIC (Escherichia coli [19]): 2 µg/mL (≈ 2.25 µM); Activity [20]: 6.3%; Activity [21]: -9.9%
CCCCCCc1ccc(-c2ccc(C(=O)N[C@@H](Cc3cnc[nH]3)C(=O)N[C@H](C(=O)N[C@@H](C)C(=O)N[C@H]3Cc4cn(nn4)CCCN4C[C@@H]5OB(O[C@@H]5C4)[C@H](C)NC3=O)[C@@H](C)O)cc2)cc1	52	64 (≈ 70.5 µM)	39.7	> 64	76.7	> 64	81	94.7	> 64	94	27.8	25	66.2	94.5	91.4	90.8	107	> 64	4.1	> 64	IC50 (HepG2): 5400 nM; MIC (Escherichia coli [17]): > 64 µg/mL; Activity [18]: 34.1%; MIC (Escherichia coli [19]): > 64 µg/mL; Activity [20]: 20.8%; Activity [21]: 34.2%
